Active and inactive are the calls of the source. No cut-off for these calls is given here.
Tests used:
Rattus norvegicus [1] = assay: Increase in body weight in Wistar rat model of streptozotocin-induced diabetes at 30 mg/kg, po measured over 15 days; assay type: ADME, organism-based; set-up: dose 30 mg/kg, route oral; settings: in vivo, 360 h
[2] = target: Peroxisome proliferator-activated receptor gamma (Mus musculus) (UniProt P37238); assay: Transactivation of PPARgamma (mouse) expressed in 3T3-L1 cells incubated for 24 hrs by luciferase reporter gene assay relative to rosiglitazone
Rattus norvegicus [3] = assay: Antidiabetic activity in overnight fasted Wistar rat assessed as reduction in plasma glucose level at 30 mg/kg, po by oral glucose tolerance test; assay type: functional, organism-based; set-up: dose 30 mg/kg
Method in brief: (§1)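 Normal Wistar rats were given a glucose load by the oral glucose tolerance method, and plasma glucose rise was followed after oral test dosing. Glibenclamide was the reference drug. Data are mean ± SEM of six observations versus control, analysed by one-way ANOVA with Dunnett test (p < 0.05, p < 0.01).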

Rattus norvegicus [4] = assay: Antidiabetic activity in Wistar rat model of streptozotocin-induced diabetes assessed as reduction in plasma glucose level at 30 mg/kg, po and dosage repeated for 15 days by GOD-POD method; assay type: functional, organism-based; set-up: dose 30 mg/kg
Rattus norvegicus [5] = assay: Effect on body weight in Wistar rat model of streptozotocin-induced diabetes at 30 mg/kg, po measured over 15 days; assay type: ADME, organism-based; set-up: dose 30 mg/kg, route oral; settings: in vivo, 360 h
Rattus norvegicus [6] = assay: Antidiabetic activity in Wistar rat model of streptozotocin-induced diabetes assessed as reduction in plasma glucose level at 36 mg/kg, po and dosage repeated for 15 days by GOD-POD method; assay type: functional, organism-based; set-up: dose 36 mg/kg
Rattus norvegicus [7] = assay: Antidiabetic activity in overnight fasted Wistar rat assessed as reduction in plasma glucose level at 36 mg/kg, po by oral glucose tolerance test; assay type: functional, organism-based; set-up: dose 36 mg/kg; method in brief: as §1
Rattus norvegicus [8] = assay: Effect on body weight in Wistar rat model of streptozotocin-induced diabetes at 36 mg/kg, po measured over 15 days; assay type: ADME, organism-based; set-up: dose 36 mg/kg, route oral; settings: in vivo, 360 h
3T3-L1 = assay: Increase in PPARgamma gene expression in mouse 3T3L1 cells at 10 uM incubated for 24 hrs by RT-PCR method; assay type: functional

Chain of Peroxisome proliferator-activated receptor gamma (Mus musculus) (P37238 whole entry, looked up): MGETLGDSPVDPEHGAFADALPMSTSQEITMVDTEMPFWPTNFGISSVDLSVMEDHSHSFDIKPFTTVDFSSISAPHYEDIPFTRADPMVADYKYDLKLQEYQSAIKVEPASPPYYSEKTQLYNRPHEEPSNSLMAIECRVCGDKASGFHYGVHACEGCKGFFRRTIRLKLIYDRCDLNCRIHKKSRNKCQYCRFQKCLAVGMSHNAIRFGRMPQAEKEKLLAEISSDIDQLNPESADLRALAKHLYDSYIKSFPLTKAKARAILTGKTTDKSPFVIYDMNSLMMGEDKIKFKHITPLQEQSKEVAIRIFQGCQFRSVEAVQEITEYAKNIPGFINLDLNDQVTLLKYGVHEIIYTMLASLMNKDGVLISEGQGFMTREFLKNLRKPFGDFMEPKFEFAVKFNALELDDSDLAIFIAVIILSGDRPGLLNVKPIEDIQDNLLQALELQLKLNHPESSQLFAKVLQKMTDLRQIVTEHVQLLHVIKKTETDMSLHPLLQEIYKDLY

Q: `CCCCNC(=O)NS(=O)(=O)c1ccc(N2N=C(c3cccs3)CC2c2cccs2)cc1` (stereo not drawn) was tested. Which Activity (Rattus norvegicus [1]) did it give?
A: Its Activity is “Toxic”.

Q: What about the Activity [2] of the same compound?
A: The Activity was “inactive”.

Q: What about the inhibition (Rattus norvegicus [3]) of the same compound?
A: The inhibition was “Active”.

Q: What does the source list for `CCCCNC(=O)NS(=O)(=O)c1ccc(N2N=C(c3cccs3)CC2c2ccccc2)cc1` (stereo not drawn)?
A: Activity (Rattus norvegicus [1]): Toxic; inhibition (Rattus norvegicus [4]): Active; Activity [2]: inactive; inhibition (Rattus norvegicus [3]): Active

Q: `Cc1ccc(C2CC(c3cccs3)=NN2c2ccc(S(=O)(=O)NC(=O)Nc3ccccc3C)cc2)s1` (stereo not drawn) was tested. Which Activity (Rattus norvegicus [5]) did it give?
A: The Activity was “Non-toxic”.

Q: `CN(C)c1ccc(C2CC(c3cccs3)=NN2c2ccc(S(=O)(=O)NC(=O)NCc3ccccc3)cc2)cc1` (stereo not drawn) was tested. Which Activity (Rattus norvegicus [1]) did it give?
A: Its Activity is “Toxic”.

Q: What about the Activity [2] of the same compound?
A: The Activity was “inactive”.

Q: And the inhibition (Rattus norvegicus [3])?
A: Its inhibition is “Active”.

Q: Which Activity (Rattus norvegicus [5]) does the source give for `Cc1ccc(NC(=O)NS(=O)(=O)c2ccc(N3N=C(c4cccs4)CC3c3ccc(N(C)C)cc3)cc2)cc1` (stereo not drawn) here?
A: Its Activity is “Non-toxic”.

Q: And the Activity [2]?
A: Its Activity is “inactive”.

Q: What about the inhibition (Rattus norvegicus [3]) of the same compound?
A: Its inhibition is “Active”.

Q: For `Cc1ccc(NC(=O)NS(=O)(=O)c2ccc(N3N=C(c4cccs4)CC3c3ccccc3)cc2)cc1` (stereo not drawn), which inhibition (Rattus norvegicus [4]) is on record?
A: The inhibition was “Active”.

Q: What about the Activity [2] of the same compound?
A: Its Activity is “inactive”.

Q: And the inhibition (Rattus norvegicus [3])?
A: The inhibition was “Active”.

Q: Which results are given for `COc1ccc(NC(=O)NS(=O)(=O)c2ccc(N3N=C(c4cccs4)CC3c3ccccc3)cc2)cc1` (stereo not drawn)?
A: Activity (Rattus norvegicus [5]): Non-toxic; inhibition (Rattus norvegicus [4]): Active; Activity [2]: inactive; inhibition (Rattus norvegicus [3]): Active

Q: How did the inhibition (Rattus norvegicus [6]) turn out when `CN(CCOc1ccc(CC2SC(=O)NC2=O)cc1)c1ccccn1` (stereo not drawn) [ROSIGLITAZONE] was run?
A: Its inhibition is “Active”.

Q: What about the inhibition (Rattus norvegicus [7]) of the same compound?
A: Its inhibition is “Active”.

Q: What about the Activity (Rattus norvegicus [8]) of the same compound?
A: Its Activity is “Toxic”.

Q: What about the “fold change (FC)” value (3T3-L1) of the same compound?
A: Its value is 1.5.

Q: What does the source list for `O=C(NCc1ccccc1)NS(=O)(=O)c1ccc(N2N=C(c3cccs3)CC2c2cccs2)cc1` (stereo not drawn)?
A: Activity (Rattus norvegicus [5]): Non-toxic; Activity [2]: inactive; inhibition (Rattus norvegicus [3]): Active

Q: With `Cc1ccccc1NC(=O)NS(=O)(=O)c1ccc(N2N=C(c3cccs3)CC2c2ccccc2)cc1` (stereo not drawn) as the compound, how does the Activity (Rattus norvegicus [5]) read?
A: Its Activity is “Non-toxic”.

Q: And the inhibition (Rattus norvegicus [4])?
A: Its inhibition is “Active”.

Q: And the Activity [2]?
A: The Activity was “inactive”.

Q: What about the inhibition (Rattus norvegicus [3]) of the same compound?
A: The inhibition was “Active”.

Q: What about the “fold change (FC)” value (3T3-L1) of the same compound?
A: Its value is 0.95.

Q: `Cc1ccc(C2CC(c3cccs3)=NN2c2ccc(S(=O)(=O)NC(=O)NCc3ccccc3)cc2)s1` (stereo not drawn) was tested. Which Activity (Rattus norvegicus [5]) did it give?
A: The Activity was “Non-toxic”.

Q: What about the Activity [2] of the same compound?
A: The Activity was “inactive”.

Q: What about the inhibition (Rattus norvegicus [3]) of the same compound?
A: Its inhibition is “Active”.

Q: How did the Activity (Rattus norvegicus [5]) turn out when `COc1ccc(C2CC(c3cccs3)=NN2c2ccc(S(=O)(=O)NC(=O)Nc3ccc(C)cc3)cc2)cc1` (stereo not drawn) was run?
A: The Activity was “Non-toxic”.

Q: And the Activity [2]?
A: The Activity was “inactive”.

Q: And the inhibition (Rattus norvegicus [3])?
A: Its inhibition is “Active”.

Q: Which Activity (Rattus norvegicus [5]) does the source give for `Cc1ccc(NC(=O)NS(=O)(=O)c2ccc(N3N=C(c4cccs4)CC3c3cccs3)cc2)cc1` (stereo not drawn) here?
A: Its Activity is “Non-toxic”.

Q: What about the Activity [2] of the same compound?
A: The Activity was “inactive”.

Q: And the inhibition (Rattus norvegicus [3])?
A: The inhibition was “Active”.

Q: For `CN(C)c1ccc(C2CC(c3cccs3)=NN2c2ccc(S(=O)(=O)NC(=S)NCc3ccccc3)cc2)cc1` (stereo not drawn), which Activity (Rattus norvegicus [5]) is on record?
A: The Activity was “Non-toxic”.

Q: What about the Activity [2] of the same compound?
A: Its Activity is “inactive”.

Q: And the inhibition (Rattus norvegicus [3])?
A: The inhibition was “Active”.

Q: What does the source list for `O=C(NCc1ccccc1)NS(=O)(=O)c1ccc(N2N=C(c3cccs3)CC2c2ccccc2)cc1` (stereo not drawn)?
A: Activity (Rattus norvegicus [5]): Non-toxic; inhibition (Rattus norvegicus [4]): Active; Activity [2]: inactive; inhibition (Rattus norvegicus [3]): Active

Q: `COc1ccc(NC(=O)NS(=O)(=O)c2ccc(N3N=C(c4cccs4)CC3c3cccs3)cc2)cc1` (stereo not drawn) was tested. Which Activity (Rattus norvegicus [5]) did it give?
A: Its Activity is “Non-toxic”.

Q: What about the inhibition (Rattus norvegicus [4]) of the same compound?
A: Its inhibition is “Active”.

Q: What about the Activity [2] of the same compound?
A: Its Activity is “inactive”.

Q: And the inhibition (Rattus norvegicus [3])?
A: Its inhibition is “Active”.

Q: What does the source list for `COc1ccc(Cl)cc1C(=O)NCCc1ccc(S(=O)(=O)NC(=O)NC2CCCCC2)cc1` [GLYBURIDE]?
A: Activity (Rattus norvegicus [1]): Toxic; inhibition (Rattus norvegicus [4]): Active; Activity [2]: inactive; inhibition (Rattus norvegicus [3]): Active; fold change (FC) (3T3-L1): 1
